Assays:
[1] = Pharmacokinetic study in rats after single oral dose of DUV; type: in vivo, Wistar rat
Outline: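 Male Wistar rats (250 ± 30 g), acclimatised 7 days and fasted 12 h with free water, got one oral gavage dose of 25 mg kg−1 in 1% DMSO/saline. About 300 µL heparinised blood was drawn predose and at 0.25–12 h. Plasma was spun at 4500 rpm, 4 °C, 30 min, stored at −20 °C, then quantified by UPLC-ESI-MS/MS. Non-compartmental analysis, 5 rats.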

[2] = Stability studies of DUV in human plasma samples; type: in vitro ADME
Outline: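 Blank human plasma was spiked at 15, 150 and 400 ng mL−1 with internal standard at 200 ng mL−1. Exposures: ~48 h in the autosampler, ~6 h at room temperature, three −80 °C/room-temperature freeze–thaw cycles, or 60 days at −80 °C. Samples were precipitated with an equal volume of mobile phase, vortexed, spun, filtered and run by C18 UPLC-ESI-MRM. Mean of 3.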

[3] = Stability of stock and working standard solutions at refrigerated conditions; type: physicochemical; settings: for Recovery (%): 30 days at 8 °C; for stability of stock solutions (1 mg mL^−1): refrigerator (8 °C), at least one month, DMSO/acetonitrile
Outline: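 Stocks were made at 1 mg mL−1: analyte dissolved in 1 mL DMSO, made up with acetonitrile. They were held refrigerated at 8 °C. Working solutions were diluted in acetonitrile to 5–500 ng mL−1, with internal standard at 200 ng mL−1.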

[4] = male, Wistar, rat, plasma, po, 25 mg/kg
[5] = rat plasma, single oral 25 mg kg^−1, mean of 5

C[C@H](Nc1ncnc2nc[nH]c12)c1cc2cccc(Cl)c2c(=O)n1-c1ccccc1 [DUV, 8-chloro-2-phenyl-3-[(1S)-1-(7H-purin-6-ylamino)ethyl]isoquinolin-1-one]
Cmax [1, 4]: 3800 ng/mL | MRT [1, 4]: 1.04 h | Tmax [1, 4]: 1.83 h | half-life [1, 4]: 0.72 h | k el [1, 4]: 0.000269 s⁻¹ | Area under curve ration (AUC0–t/AUC0–∞) [1, 5]: 95.69% | Clearance (CL) [1, 5]: 14.2 mL/min/kg | Elimination half-life time (t1/2) [1, 5]: 0.72 h⁻¹ | Volume of distribution (Vd) [1, 5]: 0.88 L/kg | Recovery (%) ([2]; 60 days at −80 °C, spiked conc. 5 ng mL^−1, mean of 3): 101.51% | Recovery (%) ([2]; 60 days at −80 °C, spiked conc. 15 ng mL^−1, mean of 3): 99.84% | Recovery (%) ([2]; 60 days at −80 °C, spiked conc. 150 ng mL^−1, mean of 3): 101.19% | Recovery (%) ([2]; 60 days at −80 °C, spiked conc. 400 ng mL^−1, mean of 3): 99.87% | Recovery (%) ([2]; Autosampler (48 h), spiked conc. 5 ng mL^−1, mean of 3): 100.12% | Recovery (%) ([2]; Autosampler (48 h), spiked conc. 15 ng mL^−1, mean of 3): 95.89% | Recovery (%) ([2]; Autosampler (48 h), spiked conc. 150 ng mL^−1, mean of 3): 98.42% | Recovery (%) ([2]; Autosampler (48 h), spiked conc. 400 ng mL^−1, mean of 3): 103.28% | Recovery (%) ([2]; Bench top (6 h), room temperature, spiked conc. 5 ng mL^−1, mean of 3): 99.52% | Recovery (%) ([2]; Bench top (6 h), room temperature, spiked conc. 15 ng mL^−1, mean of 3): 100.21% | Recovery (%) ([2]; Bench top (6 h), room temperature, spiked conc. 150 ng mL^−1, mean of 3): 101.43% | Recovery (%) ([2]; Bench top (6 h), room temperature, spiked conc. 400 ng mL^−1, mean of 3): 99.26% | time stable under autosampler storage settings ([2]; autosampler storage settings): ≥ 48 h | recovery ([2]; human, human plasma (spiked QC samples)): 95.9 to 103% | time stable in plasma samples on the bench ([2]; room temperature, bench): at least 6 hours | stability during freeze–thaw cycles ([2]; three freeze–thaw cycles): stable | stability at long-term storage ([2]; −80 °C for 60 days): stable | Recovery (%) ([3]; spiked conc. 5 ng mL^−1, mean of 3): 96.94% | Recovery (%) ([3]; spiked conc. 15 ng mL^−1, mean of 3): 103.24% | Recovery (%) ([3]; spiked conc. 150 ng mL^−1, mean of 3): 101.02% | Recovery (%) ([3]; spiked conc. 400 ng mL^−1, mean of 3): 96.27% | stability of stock and working standard solutions ([3]; 30 days at refrigerated conditions (8 °C)): stable | stability of stock solutions (1 mg mL^−1) [3]: stable

Cc1cc(Nc2ncc(Cl)c(Nc3ccccc3S(=O)(=O)C(C)C)n2)c(OC(C)C)cc1C1CCNCC1 [CRB, Ceritinib]
stability of stock solutions (1 mg mL^−1) [3]: stable

Reference: paper PMC9999367 (RSC Advances, 2023)
